Assay outcomes (PubChem BioAssay)
This is a sample that favours compounds with a hit; in the whole collection about 4.6% have one here.
GPR7 antagonist – antagonists of human GPR7 (neuropeptides B/W receptor 1); GPR7-expressing cells, fluorescence antagonist assay; P48145; AID 1861; inhibition, % at 4.4 µM; 1.1% of 290,000 active; in the data active = inhibition above about 16%, passing the limit was not always enough;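 note: cells stimulated with the agonist NPW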
TAAR1 ag – human TAAR1 agonism | AID 624467 | 0.99% of 360,000 active | activation, % at 3 µM | Q96RJ0 | CHO RD-HGA16 TAAR1, Fluo-8 calcium fluorescence; vehicle wells 0%, saturating PEA agonist 100%;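 active = activation above the mean activation of all test compounds in the run plus 3 SD, cut at about 38% in these data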
Target sequence (Q96RJ0 whole entry, looked up): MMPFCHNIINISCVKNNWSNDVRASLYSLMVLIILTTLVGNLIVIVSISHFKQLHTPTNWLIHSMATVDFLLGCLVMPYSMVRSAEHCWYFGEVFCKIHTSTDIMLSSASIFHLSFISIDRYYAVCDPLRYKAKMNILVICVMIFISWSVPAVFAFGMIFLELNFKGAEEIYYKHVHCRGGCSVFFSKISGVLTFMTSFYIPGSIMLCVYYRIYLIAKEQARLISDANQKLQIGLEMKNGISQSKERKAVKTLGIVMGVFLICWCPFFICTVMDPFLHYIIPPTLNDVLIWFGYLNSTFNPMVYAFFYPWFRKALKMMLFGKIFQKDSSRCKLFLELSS
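test system = CHO RD-HGA16 cells carrying human TAAR1 plus Gα16 | schedule = 17-24 h seeding, 75 min 37 °C dye, 30 min RT | compound dosing = 3 µM single concentration | control set = DMSO and PEA EC100 | replicates = n 1 | signal = Fluo-8 fluorescence, 5 s baseline then 140 s kinetic read | measure = percent activation vs PEA EC100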
OX1R antag-1 – human HCRTR1 antagonism; 0.43% of 330,000 active; CHO/OX1R cells, Fluo-8 calcium fluorescence, orexin A; AID 434989; inhibition, % at 5 µM;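 active = inhibition above its plate's threshold, mean inhibition of all tested compounds on the plate plus 3 SD, cut at about 37% in these data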
TAAR1 antagonist – human TAAR1 antagonism; CHO RD-HGA16 TAAR1, Fluo-8 calcium fluorescence, antagonist; AID 624466; inhibition, % at 3 µM; 1.5% of 360,000 active;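 active = inhibition above a per-plate cutoff, the mean inhibition of test compounds on that plate plus 3 SD, cut at about 49% in these data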
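Assay system: RD-HGA16 CHO cells with stable hTAAR1 and Gα16 / Reagent: EC80 β-phenethylamine stimulus / Doses: 3 µM, single point / Timing: dye loading 75 min at 37 °C, then 30 min room temperature / Measured by: Fluo-8 intracellular calcium dye fluorescence, real-time kinetic reads / Controls: vehicle wells and EC80 agonist wells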
CHO parental Ca – counter-screen for OX1R antagonists: effect in parental CHO cells. parental CHO-K1, ATP-induced calcium, Fluo-8 fluorescence. inhibition, % at 5.6 µM. 0.63% of 330,000 active. AID 463079;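 active = inhibition above that plate's mean sample inhibition plus 3 SD, cut at about 26% in these data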
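Assay system: untransfected parental CHO cell line. Also added: ATP agonist challenge. Dosing: one dose, 5.6 µM nominal. Measured by: Fluo-8 fluorescence. Read-out: % inhibition. Benchmarks: ATP wells versus no-ATP DMSO wells. Repeats: no replicates.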
OX1R antag-2 – antagonists of human orexin 1 receptor (OX1R). OX1R-expressing cells, FRET antagonist read-out. inhibition, % at 6.6 µM. 1.8% of 330,000 active; in the data active = inhibition mostly above about 38%, no sharp cut-off; inactive = mostly below about 40%
nonsel antag count – nonselective antagonist in TAAR1 antagonist counter-screen. inhibition, % at 3 µM. counterscreen cell line, calcium fluorescence, antagonist mode. AID 651780. shares compounds with TAAR1 antagonist. 77% of 2,400 active; in the data active = inhibition above about 22%;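 note: CHO-Ga16 host cells stimulated with ATP at an EC80 level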
TAAR1 ant conf – confirmation of human TAAR1 antagonists. inhibition, % at 3 µM. shares compounds with TAAR1 antagonist. TAAR1-expressing cells, fluorescence antagonist read-out. AID 651785. 40% of 2,400 active; in the data active = inhibition above about 49%;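 note: CHO-Ga16 host cells challenged with agonist PEA near its EC80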
Ga16 nonsel ag – nonselective Ga16 agonism, counter-screen | shares compounds with TAAR1 antagonist | Ga16-expressing cells, calcium fluorescence, agonist counterscreen | activation, % at 3 µM | 18% of 2,400 active; in the data active = activation above about 12%
TAAR1 ag count – activates human TAAR1 in antagonist counter-screen; 2% of 2,400 active; hTAAR1 cell line, fluorescence activation, agonist mode; activation, % at 3 µM; shares compounds with TAAR1 antagonist; in the data active = activation above about 37%;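 note: CHO cells stably expressing TAAR1 with calcium dye readout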
Of the large screens only hits and unclear results are named; the others gave an inactive call (follow-up assays come after a bar, where shown).

O=C(Cc1ccc(Cl)cc1)Nc1cccc(-c2nnc(-c3ccco3)o2)c1	TAAR1 antagonist 62 | nonsel antag count 27 | TAAR1 ant conf inactive | Ga16 nonsel ag inactive | TAAR1 ag count inactive
COC(=O)C1=C(C)N(Cc2ccc(C(F)(F)F)cc2)C(=NCc2ccc3c(c2)OCO3)NC1c1cccc(Cl)c1 (centres undefined)	TAAR1 antagonist 49.0 (no result: GPR7 antagonist, OX1R antag-1, CHO parental Ca, OX1R antag-2) | nonsel antag count 31.0 | TAAR1 ant conf inactive | Ga16 nonsel ag 13.7 | TAAR1 ag count inactive
COc1ccc(NC(=O)CSCCc2ccccn2)cc1OC	none
O=C1NC(=Nc2ccccc2)S/C1=C\c1cccn1-c1ccccc1	TAAR1 antagonist 73, OX1R antag-2 60 | nonsel antag count 32 | TAAR1 ant conf inactive | Ga16 nonsel ag inactive | TAAR1 ag count inactive
COC(=O)[C@@]1(Sc2ccc(C)cc2)CC(=O)N(c2ccccc2)[C@@H]1c1ccccc1	TAAR1 antagonist 95.1 (no result: GPR7 antagonist, OX1R antag-1, CHO parental Ca, OX1R antag-2) | nonsel antag count 39.3 | TAAR1 ant conf 78.4 | Ga16 nonsel ag inactive | TAAR1 ag count inactive
CC(CCc1ccccc1)NC(=O)c1cccc([N+](=O)[O-])c1 (centres undefined)	none
COc1cccc(C(=O)N(Cc2ccc(N(C)C)cc2)C2CCS(=O)(=O)C2)c1 (centres undefined)	TAAR1 antagonist 106 | nonsel antag count inactive | TAAR1 ant conf inactive | Ga16 nonsel ag inactive | TAAR1 ag count inactive
Cn1c(CSCc2ccccc2)nnc1SCC(=O)Nc1nccs1	none
O=C(O)c1ccc(NCc2nc3ccccc3n2Cc2ccccc2F)cc1	none
Cc1nc2ccc(NC(=O)c3ccc(S(=O)(=O)N(C)c4ccccc4)cc3)cc2s1	TAAR1 antagonist 59 | nonsel antag count 33 | TAAR1 ant conf 53 | Ga16 nonsel ag inactive | TAAR1 ag count inactive
CCOC(=O)C1=C[C@@H](C(C)C)N(S(=O)(=O)c2ccc([N+](=O)[O-])cc2)[C@H]1c1ccccc1	TAAR1 antagonist 82 (no result: GPR7 antagonist, OX1R antag-1, CHO parental Ca, OX1R antag-2) | nonsel antag count 25 | TAAR1 ant conf inactive | Ga16 nonsel ag inactive | TAAR1 ag count inactive
CCN(CC)c1ccc2c(C)c(Cl)c(=O)oc2c1	none
CCCSc1nnc(CNS(=O)(=O)c2ccc(C)cc2)n1C	none
CCc1nnc(NC(=O)c2sc3nc4cc(C)ccc4cc3c2N)s1	none
Cc1c(CCO)c(=O)n(-c2ccccc2)n1S(=O)(=O)c1ccc([N+](=O)[O-])cc1	none
COc1ccccc1C(CNC(=O)c1ccc(NS(=O)(=O)c2ccc(C(C)=O)cc2)cc1)N1CCCC1 (centres undefined)	none (no result: GPR7 antagonist, OX1R antag-1, CHO parental Ca, OX1R antag-2)
Cc1cc(C)n(-c2nc(Nc3ccccc3C(F)(F)F)nc(-n3nc(C)cc3C)n2)n1	OX1R antag-1 62, TAAR1 antagonist 92, CHO parental Ca 42 | nonsel antag count 42 | TAAR1 ant conf 70 | Ga16 nonsel ag 13 | TAAR1 ag count inactive
CCOC(=O)Cc1ccc(Nc2nc(NCc3cccs3)nc3ccsc23)cc1	TAAR1 antagonist 75.6 (no result: GPR7 antagonist, OX1R antag-1, CHO parental Ca, OX1R antag-2) | nonsel antag count 42.4 | TAAR1 ant conf inactive | Ga16 nonsel ag inactive | TAAR1 ag count inactive
Cc1ccc(C(=O)Nc2ccc3cn[nH]c3c2)cc1S(=O)(=O)N1CCOCC1	TAAR1 antagonist 62 | nonsel antag count 31 | TAAR1 ant conf inactive | Ga16 nonsel ag inactive | TAAR1 ag count inactive
O=C(NCc1cccc(Br)c1)c1cc(-c2ccccc2)nn1CC1CC(c2cccnc2)=NO1 (centres undefined)	TAAR1 antagonist 56 (no result: GPR7 antagonist) | nonsel antag count 21 | TAAR1 ant conf inactive | Ga16 nonsel ag inactive | TAAR1 ag count inactive
Cc1cccc(N(C(=O)c2snc(C(N)=O)c2N)C(C(=O)NC2CCCC2)c2ccncc2)c1 (centres undefined)	none
C=CC(C)Sc1nc2c(c(=O)n(C)c(=O)n2C)n1Cc1ccccc1Cl (centres undefined)	none
COc1ccc(CNC(=O)N[C@@H](Cc2c[nH]c3ccccc23)C(=O)O)cc1	none
